As usually defined, the IC50 is the point on the concentration scale where inhibition reaches its midpoint. Low readings indicate greater potency, high ones weaker potency.

Consider one compound from ChEMBL document CHEMBL1155469, “Peptide nucleic acids conjugated to short basic peptides show improved pharmacokinetics and antisense activity in adipose tissue” (J Med Chem, 2010).

Series [1] relates to Mus musculus. The series is described as follows: Toxicity in Balb/C mouse assessed as change in blood urea nitrogen levels at 25 mg/kg, ip administered thrice a week for 2 weeks measured 48 hrs after last dose. In kind it is organism-based. Set-up: dose 25 mg/kg, route intraperitoneal. The note with it: in vivo. In outline: (§1)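 Male Balb/c mice, 6–8 wk, n=4/group, received compound i.p. in PBS (10 ul/g) 3x/wk for 2 wk. Body weight was monitored throughout. At 48 h after the last dose, mice were anesthetized with isoflurane and bled by cardiac puncture. Serum AST, ALT, BUN, bilirubin, glucose and triglycerides were compared with the saline group. ALT rise below 2x normal was counted as absent.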

The test system of the next series is BCL1. Nature of the series: Inhibition of PTEN expression in mouse BCL1 cells after 62 hrs by Western blotting. In kind it is functional, cell-based. Conditions: BCL1, 62 h. In outline: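 BCL1 cells were grown in DMEM with 10% FBS at 37 °C, 5% CO2. Compound was delivered to 2×10^6 cells by electroporation (200 V, 1000 uF, 13 ohms), and cells were harvested 62 h later. Western blot of RIPA lysates used rabbit anti-PTEN and anti-CD40 (1:1000) with HRP secondary and ECL detection. PTEN was normalized to CD40. n=3, mean ± SD.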
Background: In western blotting, separated proteins are transferred to a membrane and probed.

In series [2] the test system is Mus musculus. The series is described as follows: Toxicity in Balb/C mouse assessed as change in serum AST levels at 25 mg/kg, ip administered thrice a week for 2 weeks measured 48 hrs after last dose. Type of series: organism-based. Further details: dose 25 mg/kg, route intraperitoneal. Conditions: in vivo. The procedure, abridged:
as §1

Series [3] deals with Mus musculus. Nature of the series: Inhibition of PTEN expression in Balb/C mouse kidney at 25 mg/kg, ip administered thrice a week for 2 weeks measured 48 hrs after last dose by Western blot analysis. Further details: dose 25 mg/kg. Type of series: functional, organism-based. In outline:
(§2)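 Male Balb/c mice, 6–8 wk, n=4/group, dosed i.p. in PBS 3x/wk for 2 wk and killed 48 h after the last dose. Tissue was homogenized in RIPA buffer with protease inhibitors, and protein was measured by Lowry assay. Lysates were run on 10% PAGE and blotted to PVDF. Blots were probed with rabbit anti-PTEN (1:1000) and HRP anti-rabbit (1:2500), with ECL detection.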

The subject of series [4] is Mus musculus. The series is described as follows: Toxicity in Balb/C mouse assessed as change in serum glucose levels at 25 mg/kg, ip administered thrice a week for 2 weeks measured 48 hrs after last dose. The note with it: in vivo. Type of series: organism-based. Further details: dose 25 mg/kg, route intraperitoneal. The procedure, abridged: as §1
Series [5] concerns Mus musculus. Nature of the series: Toxicity in Balb/C mouse assessed as change in body weight at 25 mg/kg, ip administered thrice a week for 2 weeks measured 48 hrs after last dose. Type of series: organism-based. Set-up: dose 25 mg/kg, route intraperitoneal. Conditions: in vivo. The procedure, abridged: as §1
The test system of series [6] is Mus musculus. The series is described as follows: Toxicity in Balb/C mouse assessed as change in serum bilirubin levels at 25 mg/kg, ip administered thrice a week for 2 weeks measured 48 hrs after last dose. Set-up: dose 25 mg/kg, route intraperitoneal. Type of series: organism-based. The note with it: in vivo. In outline: as §1
The subject of series [7] is Mus musculus. The series is described as follows: Toxicity in Balb/C mouse assessed as change in serum ALT levels at 25 mg/kg, ip administered thrice a week for 2 weeks measured 48 hrs after last dose. In kind it is organism-based. Further details: dose 25 mg/kg, route intraperitoneal. The note with it: in vivo. In outline:
as §1

The test system of series [8] is Mus musculus. The series is described as follows: Toxicity in Balb/C mouse assessed as change in serum triglyceride levels at 25 mg/kg, ip administered thrice a week for 2 weeks measured 48 hrs after last dose. In kind it is organism-based. Further details: dose 25 mg/kg, route intraperitoneal. The note with it: in vivo. The procedure, abridged: as §1
Series [9] relates to Mus musculus. The series is described as follows: Inhibition of PTEN expression in Balb/C mouse liver at 25 mg/kg, ip administered thrice a week for 2 weeks measured 48 hrs after last dose by Western blot analysis. In kind it is functional, organism-based. Set-up: dose 25 mg/kg. In outline:
as §2

The test system of series [10] is Mus musculus. The series is described as follows: Inhibition of PTEN expression in Balb/C mouse white adipose tissue assessed as reduction of full length transcript at 25 mg/kg, ip administered thrice a week for 2 weeks measured 48 hrs after last dose […]. Type of series: functional, organism-based. Further details: dose 25 mg/kg.
Series [11] has as its system Mus musculus. Nature of the series: Inhibition of PTEN expression in Balb/C mouse white adipose tissue assessed as upregulation of isoform lacking exon at 25 mg/kg, ip administered thrice a week for 2 weeks measured 48 hrs after last dose […]. In kind it is functional, organism-based. Further details: dose 25 mg/kg.

Each structure is given as a SMILES string. Active and inactive are the calls of the source. The calls are words filed in the database; no cut-off is given here.

On to `COCCO[C@@H]1[C@H](OP(=O)(S)OC[C@H]2O[C@@H](n3cc(C)c(=O)[nH]c3=O)C[C@@H]2OP(=O)(S)OC[C@H]2O[C@@H](n3cnc4c(=O)[nH]c(N)nc43)[C@H](OCCOC)[C@@H]2OP(=O)(S)OC[C@H]2O[C@@H](n3ccc(N)nc3=O)[C@H](OCCOC)[C@@H]2OP(=O)(S)OC[C@H]2O[C@@H](n3cc(C)c(=O)[nH]c3=O)C[C@@H]2OP(=O)(S)OC[C@H]2O[C@@H](n3cnc4c(N)ncnc43)[C@H](O)[C@@H]2OP(=O)(S)OC[C@H]2O[C@@H](n3cnc4c(=O)[nH]c(N)nc43)[C@H](O)[C@@H]2OP(=O)(S)OC[C@H]2O[C@@H](n3ccc(N)nc3=O)[C@H](O)[C@@H]2OP(=O)(S)OC[C@H]2O[C@@H](n3ccc(N)nc3=O)[C@H](O)[C@@H]2OP(=O)(S)OC[C@H]2O[C@@H](n3cc(C)c(=O)[nH]c3=O)C[C@@H]2OP(=O)(S)OC[C@H]2O[C@@H](n3ccc(N)nc3=O)[C@H](O)[C@@H]2OP(=O)(S)OC[C@H]2O[C@@H](n3cc(C)c(=O)[nH]c3=O)C[C@@H]2OP(=O)(S)OC[C@H]2O[C@@H](n3cnc4c(=O)[nH]c(N)nc43)[C@H](O)[C@@H]2OP(=O)(S)OC[C@H]2O[C@@H](n3cnc4c(=O)[nH]c(N)nc43)[C@H](O)[C@@H]2OP(=O)(S)OC[C@H]2O[C@@H](n3cnc4c(N)ncnc43)[C@H](O)[C@@H]2OP(=O)(S)OC[C@H]2O[C@@H](n3cc(C)c(=O)[nH]c3=O)C[C@@H]2OP(=O)(S)OC[C@H]2O[C@@H](n3cc(C)c(=O)[nH]c3=O)C[C@@H]2OP(=O)(S)OC[C@H]2O[C@@H](n3cc(C)c(=O)[nH]c3=O)C[C@@H]2OP(=O)(S)OC[C@H]2O[C@@H](n3cnc4c(=O)[nH]c(N)nc43)[C@H](OCCOC)[C@@H]2OP(=O)(S)OC[C@H]2O[C@@H](n3cnc4c(N)ncnc43)[C@H](OCCOC)[C@@H]2O)[C@@H](CO)O[C@H]1n1ccc(N)nc1=O` (some centres not stated), for which the Activity result in the series with Mus musculus [1], in the series with Mus musculus [2], in the series with Mus musculus [4], with Mus musculus [5], in the series with Mus musculus [6] and with Mus musculus [7] was “Non-toxic” throughout. Besides, in the series on Mus musculus [8], the Activity entry is recorded as “Non-toxic”. The compound also displayed an IC50 in the series on BCL1 of 3.2 µM. Moreover, the inhibition entry in the series with Mus musculus [3] is “inactive”. The outcome in the series with Mus musculus [9], with Mus musculus [10] and with Mus musculus [11] was Active.
